KCNQ1 act = potentiates or activates the human KCNQ1 potassium channel | AID 2648 | B-score at 10 µM | actives 0.35% (n = 310,000) | CHO-K1 KCNQ1, thallium flux FluxOR fluorescence; hits give high values | P51787;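 active = fluorescence ratio B-score, a plate-corrected score, at least three library SD, with initial intensity B-score within 5 SD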
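Schedule – 37 °C overnight plating, 90-min dark dye load, 20-min compound pretreatment · System – stable KCNQ1 CHO-K1 line · Probe or stimulus – thallium- and potassium-containing depolarizing buffer · Measured by – kinetic FluxOR fluorescence, 10 s baseline plus 110 s post-stimulus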
KCNQ1 inh = human KCNQ1 channel inhibition. actives 1.3% (n = 310,000). AID 2642. CHO-K1 KCNQ1, FluxOR thallium flux fluorescence; hits give high values. B-score at 10 µM;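 active = compounds whose thallium flux B-score, printed positive for inhibition, exceeds three library SD while starting fluorescence stays within three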;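 note: channel opened by potassium depolarization with thallium stimulus after 20 min compound exposure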
KCNK3 block = human KCNK3 channel inhibition, primary screen; O14649; CHO-KCNK3 thallium flux, FluxOR fluorescence; hits give low values; B-score at 10 µM; actives 0.84% (n = 340,000); AID 602410;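 active = B-score under library mean minus 4 SD, starting fluorescence ratio at most library mean plus 5 SD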;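 note: more negative B-score means stronger inhibition of thallium flux through KCNK3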
hERG protect = hERG (human) protection from proarrhythmic block | CHO-hERG, FluxOR thallium flux, dofetilide IC70 present | activation (rescue from dofetilide block), less the hit threshold, % at 10 µM | Q12809 | actives 0.51% (n = 310,000);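 active = activation above the mean of controls blocked by dofetilide plus 5 SD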;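 note: thallium influx through hERG after potassium depolarization seen as dye fluorescence rise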
KCNK9 inh = human KCNK9 channel inhibition; Q9NPC2; HEK293 KCNK9, FluxOR thallium flux fluorescence; hits give low values; B-score at 10 µM; actives 1.2% (n = 310,000);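 active = ratio B-score over 3 SD below the library mean, with starting fluorescence within 5 SD of its mean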;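 note: negative B-score means less thallium flux so channel inhibition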
Target sequence (Q9NPC2 whole entry, looked up): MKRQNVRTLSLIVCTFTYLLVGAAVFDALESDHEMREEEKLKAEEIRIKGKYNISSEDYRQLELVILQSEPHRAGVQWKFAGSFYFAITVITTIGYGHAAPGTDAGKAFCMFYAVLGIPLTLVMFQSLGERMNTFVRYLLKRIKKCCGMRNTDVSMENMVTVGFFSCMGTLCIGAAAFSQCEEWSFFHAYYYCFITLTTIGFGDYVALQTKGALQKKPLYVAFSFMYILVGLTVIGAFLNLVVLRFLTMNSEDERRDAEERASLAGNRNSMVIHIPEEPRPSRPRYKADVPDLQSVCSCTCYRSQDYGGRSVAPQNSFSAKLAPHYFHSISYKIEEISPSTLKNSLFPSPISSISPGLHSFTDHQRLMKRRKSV
KCNQ1 block val = reconfirmed blocker of the human KCNQ1 potassium channel; shares compounds with KCNQ1 inh; actives 93% (n = 1,600); inhibition, % at 10 µM; AID 588353; KCNQ1 cell line, FluxOR thallium flux fluorescence;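 active = primary screen active, with duplicate mean exceeding buffer control mean plus 3 SD of buffer wells, cut at about 28% in these data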;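 note: 0% = buffer control ratio and 100% = XE991 inhibitor control ratio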
CHO KCNQ1 ctr = activity in parental CHO cells lacking KCNQ1; shares compounds with KCNQ1 inh; parental CHO-K1, FluxOR thallium flux fluorescence ratio; hits give low values; zero means no signal rise above baseline; fluorescence ratio (Tl flux) at 10 µM; actives 21% (n = 1,600); AID 588366;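 active = mean of duplicate thallium-flux fluorescence ratios in parental host cells more than 5 SD below the buffer control mean, cut at about 0.38 in these data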;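 note: ratio is peak minus minimum fluorescence divided by baseline fluorescence; actives read low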
KCNQ1 APC inh = confirmation of human KCNQ1 potassium channel inhibitors by electrophysiology; shares compounds with KCNQ1 inh; KCNQ1-CHO cells, automated patch clamp current; calls only at 10 µM; actives 20% (n = 490); AID 624120;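 active = KCNQ1 current drop exceeding 3 SD of negative control wells, seen in both duplicate runs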;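 note: steady state current during a 2 s step from -80 to +40 mV; negative values mean current inhibition and positive values mean potentiation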
KCNQ2 inh = rat KCNQ2 inhibition in KCNQ1 inhibitor specificity screen; shares compounds with KCNQ1 inh; KCNQ2 cells, FluxOR thallium flux fluorescence; inhibition, % at 10 µM; actives 71% (n = 1,600); AID 651746;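 active = mean percent inhibition of the KCNQ2 thallium signal more than 5 SD above the buffer-only control wells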;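 note: KCNQ2 expressed in CHO cells; 0% = buffer control wells and 100% = XE-991 inhibitor control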
KCNQ1-KCNE1 inh = KCNQ1 inhibitor that also blocks human KCNQ1/KCNE1 channel; KCNQ1/KCNE1 cells, FluxOR thallium flux fluorescence; shares compounds with KCNQ1 inh; inhibition, % at 10 µM; actives 77% (n = 1,600); AID 652147;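 active = mean percent inhibition of duplicate wells above the buffer-only control mean plus 3 SD of those controls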;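 note: 0% = buffer only wells and 100% = XE-991 inhibitor control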
* hit, by the source's call; i = inactive; · = no result given; + = active, no number. Rows were chosen to be rich in hits. Some 3.1% of all compounds tested hit in one or more screens of this group.

SMILES	KCNQ1 act	KCNQ1 inh	KCNK3 block	hERG protect	KCNK9 inh	KCNQ1 block val	CHO KCNQ1 ctr	KCNQ2 inh	KCNQ1-KCNE1 inh	others
c1ccc(-c2cn3nc(-c4ccccc4)c(-c4ccccc4)nc3n2)cc1	i	6*	i	-20.8	i	+	0.169*	i	i
Cc1ccc(O)c(-c2cc3ccccc3[nH]2)c1	i	10*	i	-5.8	i	131.5*	0.458	i	165.5%*
CCOc1cc(C=NN2CCCCCC2)ccc1O	·	·	i	·	·	·	·	·	·
CC(C)(C)c1nnc(SCC(=O)c2ccccc2)n(N)c1=O	i	i	i	-1.6	i	·	·	·	·
CN(C(=O)CSc1ccc(S(=O)(=O)N2CCCCC2)cn1)c1ccccc1	·	·	i	·	·	·	·	·	·
COc1ccc(Cl)cc1NC(=O)C1CCCN(c2ncnc3c2nc2n3CCCCC2)C1 (stereo unspecified)	i	i	i	-9.8	i	·	·	·	·
CCOC(=O)C1CCN(CCCSc2ccccc2)CC1	i	i	i	0.4	i	·	·	·	·
O=C(c1ccncc1)N1N=C(c2ccc(Br)cc2)CC1c1ccccc1O (stereo unspecified)	i	i	i	-4.9	i	·	·	·	·
OCCC1CN(Cc2cccnc2)CCN1CCc1ccccc1 (stereo unspecified)	i	7*	i	-16.5	i	0.0	0.454	i	i
Clc1ccc(Cl)c2sc(N3CCOCC3)nc12	i	8*	i	-0.3	i	25.5*	0.466	i	i
O=C(OCC(=O)N1CCCc2ccccc21)c1ccc(F)c(S(=O)(=O)N2CCOCC2)c1	i	i	i	-16.9	i	·	·	·	·
O=C(CN1CCOCC1)Nc1ccccc1C(=O)O	i	i	i	-4.5	i	·	·	·	·
FC(F)(F)c1cccc(NC(=S)NCC2COc3ccccc3O2)c1 (stereo unspecified)	i	7*	i	-22.3	i	58.5*	0.49	64.7%*	43.5%*
Cc1ccc(NC(=O)C(OC(=O)c2cc(C)oc2C)c2ccccc2)cc1 (stereo unspecified)	i	i	i	-4.8	i	·	·	·	·
Cc1cc2c(cc1C)N(Cc1ccc(Cl)cc1)C1=NCCCN12	i	7*	i	-15.5	i	91.0*	0.406	105.0%*	98.0%*	KCNQ1 APC inh=+
Cc1ccc(S(=O)(=O)NCc2ccncc2)c(C)c1C	i	7*	i	-19.8	i	55.5*	0.511	i	i
O=[N+]([O-])c1c(NCCCO)cc(Sc2ccc(Cl)cc2)c2nonc12	i	i	i	-12.0	i	·	·	·	·
Cc1noc(C)c1NC(=O)N(C)C[C@H]1Oc2ccc(NC(=O)C3CC3)cc2C(=O)N([C@H](C)CO)C[C@@H]1C	·	·	i	·	·	·	·	·	·
COc1ccc(-c2cc(C(=O)N3CCN(c4ccccc4F)CC3)c3ccccc3n2)c(OC)c1	i	7*	i	-19.1	i	110.5*	0.394	i	176.0%*	KCNQ1 APC inh=i
Cc1ccc(-c2nn(-c3ccc(F)cc3)cc2C(=O)N2CCN(C3CCS(=O)(=O)C3)CC2)cc1 (stereo unspecified)	·	·	i	·	·	·	·	·	·
CCCCOCCCNc1ncnc2c1[nH]c1ccccc12	i	9*	i	-31.4	i	153.5*	0.357*	120.7%*	198.5%*
Cc1cccc(C)c1-n1nnnc1C1(Nc2ccccc2)CCCCC1	i	7*	i	-14.1	-7.66*	109.0*	0.356*	109.3%*	130.5%*

Assay outcomes from PubChem.
